# Source: ChEMBL document CHEMBL3045285, “Synthesis and insecticidal activities of novel anthranilic diamides containing modified N-pyridylpyrazoles” (2010)
# Assays:
# Assay type in all cases: functional
# Mythimna separata [1] = assay: Insecticidal activity against fourth-instar larval stage of Mythimna separata (Oriental armyworm) in compound pretreated Zea mays L. Tangyu 10 leaves assessed as mortality at 100 mg/l at 25 +/-1 degC after 2 days
# Outline: (§1)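 Greenhouse-reared fourth-instar oriental armyworm larvae. Corn (Tangyu 10) leaves laid on moist filter paper in Petri dishes, sprayed with test solution (200 mg/L solution diluted in distilled water), then air-dried. Ten larvae per dish. Held at 25 ± 1 °C; mortality scored dead/alive 2 days post-treatment. Triplicate treatments, Abbott-corrected, 0–100 scale.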
# Mythimna separata [2] = assay: Insecticidal activity against fourth-instar larval stage of Mythimna separata (Oriental armyworm) in compound pretreated Zea mays L. Tangyu 10 leaves assessed as mortality at 20 mg/l at 25 +/-1 degC after 2 days; outline: as §1
# Mythimna separata [3] = assay: Insecticidal activity against fourth-instar larval stage of Mythimna separata (Oriental armyworm) in compound pretreated Zea mays L. Tangyu 10 leaves assessed as mortality at 200 mg/l at 25 +/-1 degC after 2 days; outline: as §1
# Mythimna separata [4] = assay: Insecticidal activity against fourth-instar larval stage of Mythimna separata (Oriental armyworm) in compound pretreated Zea mays L. Tangyu 10 leaves assessed as mortality at 50 mg/l at 25 +/-1 degC after 2 days; outline: as §1
SMILES,mortality at 100 µg/mL (Mythimna separata [1]),mortality at 20 µg/mL (Mythimna separata [2]),mortality at 200 µg/mL (Mythimna separata [3]),mortality at 50 µg/mL (Mythimna separata [4])
CCCCNC(=O)c1cc(C(=O)Nc2c(C)cc(Cl)cc2C(=O)NC)n(-c2ncccc2Cl)n1,100%,20%,100%,100%
CNC(=O)c1cc(Cl)cc(C)c1NC(=O)c1cc(CO)nn1-c1ncccc1Cl,100%,60%,100%,100%
CCOC(=O)c1cc(C(=O)Nc2c(C)cccc2C(=O)NC(C)C)n(-c2ncccc2Cl)n1,100%,,100%,60%
CNC(=O)c1cc(Cl)cc(C)c1NC(=O)c1cc(COC(=O)C(F)(F)F)nn1-c1ncccc1Cl,100%,20%,100%,100%
CC(=O)OCc1cc(C(=O)Nc2c(C)cc(Cl)cc2C(=O)NCc2ccccc2)n(-c2ncccc2Cl)n1,100%,40%,100%,100%
CNC(=O)c1cc(Cl)cc(C)c1NC(=O)c1cc(C(=O)NCc2ccccc2)nn1-c1ncccc1Cl,100%,20%,100%,100%
CNC(=O)c1cc(Cl)cc(C)c1NC(=O)c1cc(C(=O)NC(C)C)nn1-c1ncccc1Cl,100%,60%,100%,100%
CCCCOC(=O)c1cc(C(=O)Nc2c(C)cc(Cl)cc2C(=O)NC)n(-c2ncccc2Cl)n1,,,80%,
CNC(=O)c1cc(Cl)cc(C)c1NC(=O)c1cc(CNS(C)(=O)=O)nn1-c1ncccc1Cl,60%,,100%,
CNC(=O)c1cc(Cl)cc(C)c1NC(=O)c1cc(CNC(=O)c2ccccc2)nn1-c1ncccc1Cl,,,20%,
CCOC(=O)c1cc(C(=O)Nc2c(C)cc(Cl)cc2C(=O)NC)n(-c2ncccc2Cl)n1,,,80%,
CNC(=O)c1cc(Cl)cc(C)c1NC(=O)c1cc(C(=O)NC(C)(C)C)nn1-c1ncccc1Cl,100%,40%,100%,100%
CNC(=O)c1cccc(C)c1NC(=O)c1cc(COC(C)=O)nn1-c1ncccc1Cl,60%,,100%,
CNC(=O)c1cc(Cl)cc(C)c1NC(=O)c1cc(C=O)nn1-c1ncccc1Cl,40%,,100%,
CC(=O)OCc1cc(C(=O)Nc2c(C)cccc2C(=O)NC2CC2)n(-c2ncccc2Cl)n1,100%,40%,100%,100%
CNC(=O)c1cc(C(=O)Nc2c(C)cc(Cl)cc2C(=O)NCc2ccccc2)n(-c2ncccc2Cl)n1,60%,,100%,
CNC(=O)c1cc(C(=O)Nc2c(C)cc(Cl)cc2C(=O)NOC)n(-c2ncccc2Cl)n1,,,0%,
CONC(=O)c1cc(Cl)cc(C)c1NC(=O)c1cc(COC(C)=O)nn1-c1ncccc1Cl,0%,,100%,
CNC(=O)c1cc(Cl)cc(C)c1NC(=O)c1cc(COS(=O)(=O)c2ccc(C)cc2)nn1-c1ncccc1Cl,100%,80%,100%,100%
CCOC(=O)c1cc(C(=O)Nc2c(C)cc(Cl)cc2C(=O)NOC)n(-c2ncccc2Cl)n1,,,50%,

SMILES,mortality at 100 µg/mL (Mythimna separata [1]),mortality at 20 µg/mL (Mythimna separata [2]),mortality at 200 µg/mL (Mythimna separata [3]),mortality at 50 µg/mL (Mythimna separata [4])
CNC(=O)c1cc(Cl)cc(C)c1NC(=O)c1cc(C(=O)Nc2ccccc2)nn1-c1ncccc1Cl,100%,0%,100%,100%
CCOC(=O)c1cc(C(=O)Nc2c(C)cc(Cl)cc2C(=O)NCc2ccccc2)n(-c2ncccc2Cl)n1,,,20%,
CCCNC(=O)c1cccc(C)c1NC(=O)c1cc(C(=O)OCC)nn1-c1ncccc1Cl,100%,,100%,60%
CNC(=O)c1cc(Cl)cc(C)c1NC(=O)c1cc(CNC(C)=O)nn1-c1ncccc1Cl,100%,0%,100%,100%
CNC(=O)c1cc(C(=O)Nc2c(C)cc(Cl)cc2C(=O)NC)n(-c2ncccc2Cl)n1,60%,,100%,
CCOC(=O)c1cc(C(=O)Nc2c(C)cc(Cl)cc2C(=O)NC2CC2)n(-c2ncccc2Cl)n1,100%,,100%,80%
CCCCNC(=O)c1cc(Cl)cc(C)c1NC(=O)c1cc(C(=O)NC)nn1-c1ncccc1Cl,20%,,100%,
CCOC(=O)c1cc(C(=O)Nc2c(C)cc(Cl)cc2C(=O)NC(C)C)n(-c2ncccc2Cl)n1,,,70%,
CNC(=O)c1cc(Cl)cc(C)c1NC(=O)c1cc(C(=O)OC2CCCCC2)nn1-c1ncccc1Cl,40%,,100%,
CNC(=O)c1cc(Cl)cc(C)c1NC(=O)c1cc(COC(=O)c2ccccc2)nn1-c1ncccc1Cl,100%,40%,100%,100%
CNC(=O)c1cc(Cl)cc(C)c1NC(=O)c1cc(C(=O)OC(C)C)nn1-c1ncccc1Cl,,,80%,
CNC(=O)c1cc(Cl)cc(C)c1NC(=O)c1cc(C(=O)NC2CCCCC2)nn1-c1ncccc1Cl,,,0%,
CCOC(=O)c1cc(C(=O)Nc2c(C)cc(Cl)cc2C(=O)NC(C)(C)C)n(-c2ncccc2Cl)n1,100%,,100%,70%
CNC(=O)c1cc(C(=O)Nc2c(C)cc(Cl)cc2C(=O)NC(C)C)n(-c2ncccc2Cl)n1,60%,,100%,
CNC(=O)c1cc(Cl)cc(C)c1NC(=O)c1cc(COC(=O)CCCCl)nn1-c1ncccc1Cl,100%,60%,100%,100%
CNC(=O)c1cc(Cl)cc(C)c1NC(=O)c1cc(CN)nn1-c1ncccc1Cl,,,20%,
CNC(=O)c1cc(Cl)cc(C)c1NC(=O)c1cc(COS(C)(=O)=O)nn1-c1ncccc1Cl,100%,40%,100%,100%
CNC(=O)c1cc(Cl)cc(C)c1NC(=O)c1cc(COC(=O)COC(C)=O)nn1-c1ncccc1Cl,100%,40%,100%,100%
CCCNC(=O)c1cccc(C)c1NC(=O)c1cc(COC(C)=O)nn1-c1ncccc1Cl,100%,40%,100%,100%
CNC(=O)c1cc(Cl)cc(C)c1NC(=O)c1cc(C(=O)OCc2ccccc2)nn1-c1ncccc1Cl,40%,,100%,
